# Experimental data reported in ChEMBL document CHEMBL4689842, “EUbOPEN Chemogenomics Library wave 1” (2021).
# Key:
# Assay type in all cases: toxicity, cell-based
# Fibroblast = assay: Multiplex assay against human fibroblast
# Method in brief: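 Cells stained live at seeding with Hoechst33342, BioTracker Green Microtubule Cytoskeleton Dye, MitoTracker Red and Annexin V Alexa Fluor 680 were imaged on a CQ1 microscope at 37°C and 5% CO2 after compound addition. Their classification by CellPathfinder machine-learning gating ran from Hoechst high-intensity objects versus normal cells, to healthy, pyknosed or fragmented nuclei among normal cells, to mitotic or apoptotic among pyknosed cells. Tubulin, mitochondrial-mass and membrane-permeability phenotypes are per cents of healthy-nucleus cells.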
# HEK-293T = assay: Incucyte cell viability with HEK293T; conditions: human, 10 µM, compound concentration 10 uM; note: filed as whole numbers so only -1 and 0 and 1 occur
# U2OS = assay: Incucyte cell viability with U2OS; conditions: human, 10 µM, compound concentration 10 uM; note: filed as whole numbers so only -1 and 0 and 1 occur
# [1] = 12 h, 1 µM, compound concentration 1 uM, replicate 1
# [2] = 12 h, 1 µM, compound concentration 1 uM, replicate 2
# [3] = 12 h, 10 µM, compound concentration 10 uM, replicate 1
# [4] = 12 h, 10 µM, compound concentration 10 uM, replicate 2
# [5] = 24 h, 1 µM, compound concentration 1 uM, replicate 1
# [6] = 24 h, 1 µM, compound concentration 1 uM, replicate 2
# [7] = 24 h, 10 µM, compound concentration 10 uM, replicate 1
# [8] = 24 h, 10 µM, compound concentration 10 uM, replicate 2
# [9] = 6 h, replicate number 1, timepoint 6 hours
# [10] = 12 h, replicate number 1, timepoint 12 hours
# [11] = 18 h, replicate number 1, timepoint 18 hours
# [12] = 24 h, replicate number 1, timepoint 24 hours
structure (smiles),measurement,setting,value
Cl.Cl.NC1(c2ccc(-c3nc4ccn5c(=O)[nH]nc5c4cc3-c3ccccc3)cc2)CCC1,Population Apoptotic (%),Fibroblast; [1],71%
same,Population Fragmented Nuclei (%),Fibroblast; [1],35%
same,Population Healthy Nuclei (%),Fibroblast; [1],48%
same,Population Hoechst High Intensity Objects (%),Fibroblast; [1],42%
same,Population Membrane Permeable-Phenotype (%),Fibroblast; [1],4%
same,Population Mitotic Cells (%),Fibroblast; [1],28%
same,Population Normal (%),Fibroblast; [1],57%
same,Population Pyknosed Nuclei (%),Fibroblast; [1],15%
same,Population Tubulin-Different-Phenotype (%),Fibroblast; [1],6%
same,Total Cell Count,Fibroblast; [1],437
same,Population Apoptotic (%),Fibroblast; [2],87%
same,Population Fragmented Nuclei (%),Fibroblast; [2],55%
same,Population Healthy Nuclei (%),Fibroblast; [2],35%
same,Population Hoechst High Intensity Objects (%),Fibroblast; [2],45%
same,Population Membrane Permeable-Phenotype (%),Fibroblast; [2],19%
same,Population Mitochondria Different-Phenotype (%),Fibroblast; [2],0%
same,Population Mitotic Cells (%),Fibroblast; [2],12%
same,Population Normal (%),Fibroblast; [2],54%
same,Population Pyknosed Nuclei (%),Fibroblast; [2],9%
same,Population Tubulin-Different-Phenotype (%),Fibroblast; [2],16%
same,Total Cell Count,Fibroblast; [2],161
same,Population Apoptotic (%),Fibroblast; [3],37%
same,Population Fragmented Nuclei (%),Fibroblast; [3],19%
same,Population Healthy Nuclei (%),Fibroblast; [3],38%
same,Population Hoechst High Intensity Objects (%),Fibroblast; [3],49%
same,Population Membrane Permeable-Phenotype (%),Fibroblast; [3],7%
same,Population Mitochondria Different-Phenotype (%),Fibroblast; [3],4%
same,Population Mitotic Cells (%),Fibroblast; [3],62%
same,Population Normal (%),Fibroblast; [3],50%
same,Population Pyknosed Nuclei (%),Fibroblast; [3],41%
same,Population Tubulin-Different-Phenotype (%),Fibroblast; [3],42%
same,Total Cell Count,Fibroblast; [3],610
same,Population Apoptotic (%),Fibroblast; [4],80%
same,Population Fragmented Nuclei (%),Fibroblast; [4],71%
same,Population Healthy Nuclei (%),Fibroblast; [4],14%
same,Population Hoechst High Intensity Objects (%),Fibroblast; [4],69%
same,Population Membrane Permeable-Phenotype (%),Fibroblast; [4],0%
same,Population Mitochondria Different-Phenotype (%),Fibroblast; [4],40%
same,Population Mitotic Cells (%),Fibroblast; [4],20%
same,Population Normal (%),Fibroblast; [4],30%
same,Population Pyknosed Nuclei (%),Fibroblast; [4],14%
same,Population Tubulin-Different-Phenotype (%),Fibroblast; [4],20%
same,Total Cell Count,Fibroblast; [4],114
same,Population Apoptotic (%),Fibroblast; [5],45%
same,Population Fragmented Nuclei (%),Fibroblast; [5],33%
same,Population Healthy Nuclei (%),Fibroblast; [5],51%
same,Population Hoechst High Intensity Objects (%),Fibroblast; [5],49%
same,Population Membrane Permeable-Phenotype (%),Fibroblast; [5],1%
same,Population Mitochondria Different-Phenotype (%),Fibroblast; [5],1%
same,Population Mitotic Cells (%),Fibroblast; [5],54%
same,Population Normal (%),Fibroblast; [5],50%
same,Population Pyknosed Nuclei (%),Fibroblast; [5],15%
same,Population Tubulin-Different-Phenotype (%),Fibroblast; [5],9%
same,Total Cell Count,Fibroblast; [5],428
same,Population Apoptotic (%),Fibroblast; [6],57%
same,Population Fragmented Nuclei (%),Fibroblast; [6],57%
same,Population Healthy Nuclei (%),Fibroblast; [6],32%
same,Population Hoechst High Intensity Objects (%),Fibroblast; [6],51%
same,Population Membrane Permeable-Phenotype (%),Fibroblast; [6],8%
same,Population Mitochondria Different-Phenotype (%),Fibroblast; [6],0%
same,Population Mitotic Cells (%),Fibroblast; [6],42%
same,Population Normal (%),Fibroblast; [6],48%
same,Population Pyknosed Nuclei (%),Fibroblast; [6],9%
same,Population Tubulin-Different-Phenotype (%),Fibroblast; [6],16%
same,Total Cell Count,Fibroblast; [6],157
same,Population Apoptotic (%),Fibroblast; [7],24%
same,Population Fragmented Nuclei (%),Fibroblast; [7],17%
same,Population Healthy Nuclei (%),Fibroblast; [7],38%
same,Population Hoechst High Intensity Objects (%),Fibroblast; [7],53%
same,Population Membrane Permeable-Phenotype (%),Fibroblast; [7],5%
same,Population Mitochondria Different-Phenotype (%),Fibroblast; [7],10%
same,Population Mitotic Cells (%),Fibroblast; [7],75%
same,Population Normal (%),Fibroblast; [7],46%
same,Population Pyknosed Nuclei (%),Fibroblast; [7],44%
same,Population Tubulin-Different-Phenotype (%),Fibroblast; [7],42%
same,Total Cell Count,Fibroblast; [7],622
same,Population Apoptotic (%),Fibroblast; [8],83%
same,Population Fragmented Nuclei (%),Fibroblast; [8],70%
same,Population Healthy Nuclei (%),Fibroblast; [8],14%
same,Population Hoechst High Intensity Objects (%),Fibroblast; [8],57%
same,Population Membrane Permeable-Phenotype (%),Fibroblast; [8],50%
same,Population Mitochondria Different-Phenotype (%),Fibroblast; [8],33%
same,Population Mitotic Cells (%),Fibroblast; [8],16%
same,Population Normal (%),Fibroblast; [8],42%
same,Population Pyknosed Nuclei (%),Fibroblast; [8],14%
same,Population Tubulin-Different-Phenotype (%),Fibroblast; [8],16%
same,Total Cell Count,Fibroblast; [8],97
same,Growth Rate,HEK-293T; [9],0
same,Growth Rate,HEK-293T; [10],0
same,Growth Rate,HEK-293T; [11],0
same,Growth Rate,HEK-293T; [12],0
same,Growth Rate,"U2OS; 0 h, replicate number 1, timepoint 0 hours",0
same,Growth Rate,U2OS; [9],1
same,Growth Rate,U2OS; [10],1
same,Growth Rate,U2OS; [11],1
same,Growth Rate,U2OS; [12],1
